Tn6 DDE FP: inhibitors of Tn6 peptide binding to human fibrin DD(E); Fibrin DD(E) TRITC-Tn6 fluorescence polarization displacement; inhibition, % at 8.3 µM; actives 0.21% (n = 370,000); AID 720509;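 active = inhibition above a per-campaign cutoff: mean of compounds within control limits plus 3 SD, cut at about 15% in these data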
Target sequence (P02675 whole entry, looked up): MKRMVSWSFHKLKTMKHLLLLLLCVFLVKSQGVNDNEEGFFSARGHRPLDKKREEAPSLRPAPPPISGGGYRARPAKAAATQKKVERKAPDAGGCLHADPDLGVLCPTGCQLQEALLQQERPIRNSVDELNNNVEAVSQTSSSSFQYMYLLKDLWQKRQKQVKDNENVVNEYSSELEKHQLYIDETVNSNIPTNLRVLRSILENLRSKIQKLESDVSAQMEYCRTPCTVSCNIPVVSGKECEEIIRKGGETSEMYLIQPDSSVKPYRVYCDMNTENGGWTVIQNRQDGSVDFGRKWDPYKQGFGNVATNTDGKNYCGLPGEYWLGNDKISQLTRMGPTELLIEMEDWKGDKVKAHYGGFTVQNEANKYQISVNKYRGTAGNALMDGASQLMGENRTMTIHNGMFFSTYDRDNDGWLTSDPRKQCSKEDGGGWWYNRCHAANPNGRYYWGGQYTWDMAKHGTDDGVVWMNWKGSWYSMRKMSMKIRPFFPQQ
RTF Ca sens act: increases calcium sensitivity of human cardiac regulated thin filaments; P19429+P45379; IANBD-labeled TnC RTF fluorescence at EC20 calcium; 0% EC20 calcium, 100% full calcium; activation, % at 7.2 µM; actives 0.24% (n = 340,000);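 active = activation above the mean over all tested compounds plus 3 SD, cut at about 30% in these data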;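 also: rise in fluorescence read as greater calcium sensitivity of cardiac thin filaments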
Tn7 DDE FP: DD(E)-Tn7 binding inhibition, primary FP screen | inhibition, % at 8.3 µM | FP displacement of FITC-Tn7 peptide from fibrin DD(E); 0% = median of compound wells per plate | actives 0.13% (n = 370,000) | AID 720508;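 active = inhibition above the mean of compounds falling within the control limits plus 3 SD of them, cut at about 14% in these data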
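Measure: % inhibition scaled between sample-field median and high-control FP; Test system: human fibrin DD(E); Quantity: 2 µM final DD(E) protein; Doses: one dose, 8.3 µM nominal; Schedule: compound with protein 10 min, then 3 h after probe, room temperature; Detection: fluorescence polarization; Medium: Tris buffer with calcium and detergent, pH 7.8.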
CRFR2-BP ag: agonists of human CRF-binding protein/CRF-R2 receptor complex. HEK293 CRF-R2/CRF-BP, calcium dye fluorescence (FLIPR); percent of saturating CRF peptide response. activation, % at 13.2 µM. actives 0.46% (n = 350,000). AID 588473;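 active = activation of at least 50%, plus an integration ratio under a set limit after plate pattern correction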
Cardiac RTF inh: cardiac RTF calcium desensitization. IANBD-labeled cardiac RTF, Ca2+ fluorescence. AID 493244. actives 0.12% (n = 340,000). inhibition, % at 7.15 µM;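 active = inhibition above the mean inhibition of all tested compounds plus 3 SD, cut at about 17% in these data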;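 also: assay run at fixed EC70 calcium of 1.6 mM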
CRFR2-BP antag: CRF-BP/CRF-R2 complex antagonism. HEK293 CRF-R2/CRF-BP, CRF-induced calcium fluorescence. inhibition, % at 11.8 µM. actives 0.59% (n = 350,000). AID 588475;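 active = inhibition of the ligand-induced calcium signal above about 50% at the single tested concentration, limit read from the data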
DDE Tn7 confirm: DD(E)-Tn7 binding inhibition, FP confirmation; FP displacement of TRITC-Tn7 peptide from DD(E); 0% set at plate's compound-well median; shares compounds with Tn7 DDE FP; inhibition, % at 8.3 µM; actives 5% (n = 460);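 active = inhibition above the campaign cutoff, the mean of compounds within control limits plus 3 SD, cut at about 14% in these data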;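 also: displacers lower polarization since freed probe rises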
DDE Tn7 FP ctr: counter-screen for inhibitors of Tn7 peptide binding to fibrin DD(E); inhibition, % at 8.3 µM; actives 3% (n = 460); shares compounds with Tn7 DDE FP; TRITC-Tn7 probe displacement, fluorescence polarization;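 active = inhibition above the cutoff, the mean of compounds lying between the control bounds plus 3 SD of those compounds, cut at about 17% in these data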
Numbers stand for hits; - = inactive; . = not tested or not shown. Only some compounds are listed: those with a hit (about 1.4% of all), similar ones and a draw of the others.

SMILES	Tn6 DDE FP	RTF Ca sens act	Tn7 DDE FP	CRFR2-BP ag	Cardiac RTF inh	CRFR2-BP antag	DDE Tn7 confirm	DDE Tn7 FP ctr
COc1ccc(C(Cl)=C(C=O)c2ccc(OC)c(OC)c2)cc1OC	-	.	-	.	.	.	.	.
O=C(Nc1ccccc1N1CCCCC1)c1cccc(Cl)c1	-	-	14	-	-	-	-	-
COc1ccc(NC(=O)Cn2nnc(-c3ccccc3)c2COc2ccc3ccccc3c2)cn1	-	.	-	.	.	.	.	.
CC(=O)OC[C@@H]1CN(Cc2ccccc2)C[C@H](n2cnc3c(NCc4ccc(F)cc4)ncnc32)O1	-	.	-	.	.	.	.	.
OCCOCCn1c(C(CO)Nc2nc(-c3ccccc3Br)cs2)nc2ccccc21 (stereo not given)	-	-	14	-	-	-	-	-
Cc1cccc(-c2nnc(SCC(=O)Nc3cccc4ccccc34)n2Cc2ccco2)c1	-	.	-	.	.	.	.	.
O=c1ccc(-c2ccc(S(=O)(=O)N3CCCCC3)o2)n[nH]1	-	-	14	-	-	-	-	-
Cc1c(O)nc2ccccn2c1=O	-	.	14	-	.	-	-	-
CCOC(=O)C1=CCN(S(=O)(=O)c2ccccc2Cl)C1c1ccc(C)cc1 (stereo not given)	-	.	-	.	.	.	.	.
CCN(C(=O)c1cc(OC)c(OC)c(OC)c1)C1CCCCC1	-	.	-	-	.	-	.	.
COc1ccccc1CN1C[C@@H]2C[C@@H](c3ccccc3C)N3CCC[C@@]23C1=O	-	-	16	-	-	-	-	-
COC(=O)[C@]12C[C@H](CC(=O)NCc3cccc4ccccc34)C(=O)N(CCC3=CCCCC3)C1=C[C@H](C(C)C)O[C@@H]2C1CC1	-	.	-	.	.	.	.	.
Cc1ccc(F)cc1C(=O)N1CCCCC1c1cc(C(=O)NC(C)C)no1 (stereo not given)	-	.	-	.	.	.	.	.
CC1(C)CC2(CC(C)(C(=O)CSc3nc4ccccc4s3)OC2=O)C(=O)O1 (stereo not given)	-	-	18	-	-	-	-	-
Cc1cccc(NC(=O)c2ccc(C(=O)c3ccccc3)cc2)n1	-	-	20	-	-	-	-	-
O=C(CNc1n[nH]c(=O)[nH]c1=O)N/N=C/c1ccccc1	-	.	15	-	.	-	-	-
O=C(NCc1cccs1)c1cc(-c2ccccc2)on1	-	-	-	-	-	-	.	.
COc1ccc(/C=N/N2CCN(c3ccc(Cl)cc3)CC2)cc1O	-	-	15	-	-	-	-	-
COC(=O)c1sc(S(=O)(=O)N2CCN(c3ccccc3)CC2)c(C(=O)OC)c1C	-	-	14	-	-	-	-	-
COc1ccc(-c2ccc(C(=O)NC3CCCCC3)c3occc23)c(C)c1	-	.	16	.	.	.	-	-
COC(=O)[C@]12C[C@H](CC(=O)N3CCCCC3)C(=O)N(Cc3ccccc3)C1=C[C@H](COCc1ccccc1)O[C@@H]2C	-	.	-	.	.	.	.	.
OCCOCCn1c(C(CO)Nc2nc(-c3cccc(Br)c3)cs2)nc2ccccc21 (stereo not given)	-	-	-	-	-	-	.	.
CC1=C(C(=O)OC(C)C)C(c2ccc3c(c2)OCO3)NC(=O)N1 (stereo not given)	-	-	16	-	-	-	-	-
COc1cccc(CNC(=O)C2C3C=CC4(CN(Cc5ccccc5)C(=O)C24)O3)c1OC (stereo not given)	-	.	-	.	.	.	.	.
CCOC(=O)Cn1c(-c2ccccc2)cc(SC)c(C#N)c1=O	-	-	14	-	-	-	-	-
SMILES	Tn6 DDE FP	RTF Ca sens act	Tn7 DDE FP	CRFR2-BP ag	Cardiac RTF inh	CRFR2-BP antag	DDE Tn7 confirm	DDE Tn7 FP ctr
CC(=O)Nc1ccc(-c2csc(NCCc3ccccc3)n2)cc1	-	-	17	-	-	-	-	-
NC(=O)C1CCN(C(=S)NCc2ccc3c(c2)OCO3)CC1	-	-	15	-	-	-	-	-
O=C(Nc1ccc(Cl)cc1)O[C@@H]1CC[C@@]23CCCN2C(=O)CCC[C@H]3C1	-	.	-	.	.	.	.	.
O=C1NC(=S)SC1=Cc1cccs1	-	-	14	-	-	-	-	-
O=C(Nc1ccc(O)cc1)c1ccccc1OCc1ccccc1	-	-	-	-	-	-	.	.
Cc1cccc(Cn2cc(COC(=O)N3CCOCC3)nn2)c1	-	.	-	.	.	.	.	.
COCCNC(=O)COC(=O)c1ccc(S(=O)(=O)N2CCOCC2)cc1	-	.	16	-	.	-	-	-
COC(=O)C1=C(C)N(Cc2ccccc2C(F)(F)F)C(=NCc2ccc3c(c2)OCO3)NC1c1ccc(C(F)(F)F)cc1 (stereo not given)	-	.	-	.	.	.	.	.
COc1ccc(N2C(=O)NC3CC2(C)Oc2ccccc23)cc1 (stereo not given)	-	-	16	-	-	-	-	-
CC1=NC(C(F)(F)F)(C(F)(F)F)C2=C(CC(C)(C)CC2=O)N1Cc1ccco1	-	-	14	-	-	-	-	-
O=C(O)c1ccc(N/N=C/C=C/c2ccc([N+](=O)[O-])o2)cc1	-	-	-	-	-	-	.	.
CN(C)S(=O)(=O)c1ccc(C(=O)NCC(=O)N/N=C/c2cccs2)cc1	-	-	15	-	-	-	-	-
COC(=O)C(CCSC)NC(=O)c1cc2c(n(-c3ccccc3)c1=O)CCCC2=O (stereo not given)	-	-	15	-	-	-	-	-
O=C(CCCOc1ccc(Cl)cc1)N1CCCCCC1	-	-	14	-	-	-	-	-
CC(=O)c1ccccc1NC(=O)CCCNC(=O)c1ccc(Cl)cc1	-	-	15	-	-	-	-	-
Cc1c(NS(=O)(=O)c2cc([N+](=O)[O-])ccc2Cl)c(=O)n(-c2ccccc2)n1C	-	-	14	-	-	-	-	-
C(=C\c1ccco1)/C1=NN(c2ccccc2)C(c2ccco2)C1 (stereo not given)	.	-	.	-	-	-	.	.
Cn1c2ccccc2c2cc(/C=N/NC(=O)c3ccc(O)cc3O)ccc21	.	-	.	-	-	-	.	.
Cc1c(Cc2ccccc2)c(=O)n2c([nH]c3ccccc32)c1C#N	-	-	-	-	-	-	.	.
Cc1ccc(/C=N/N2C(=O)C3C(C2=O)C2C=CC3C23CC3)o1 (stereo not given)	-	-	14	-	-	-	-	-
O=C(NC(=S)NC1CCSC1=O)c1ccccc1 (stereo not given)	-	-	-	-	-	-	.	.

Screens: PubChem, several laboratories
